Blank lines part the entries; values can stand above or below the compound they belong to.
What was measured:
[1] = target: T1, Calcitonin-gene-related peptide receptor, CALCRL/RAMP1 (Homo sapiens, UniProt O60894+Q16602); test: Displacement of [125I]CGRP from human cloned CLR/RAMP1 receptor expressed in E10 cells; format: cell-based
[2] = target: T1, Calcitonin-gene-related peptide receptor, CALCRL/RAMP1; test: Antagonist activity at human cloned CLR/RAMP1 receptor expressed in E10 cells measured as inhibition of CGRP-mediated cAMP production; format: functional, cell-based
Method in brief: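 Whole E10 cells stably expressing cloned human CLR/RAMP1; antagonist tested against CGRP-stimulated cAMP production, IC50 from inhibition of the cAMP response.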

[3] = target: T1, Calcitonin-gene-related peptide receptor, CALCRL/RAMP1; test: Displacement of [125I]CGRP from human cloned CLR/RAMP1 receptor expressed in SK-N-MC cells at 100 uM; format: cell-based
[4] = target: T1, Calcitonin-gene-related peptide receptor, CALCRL/RAMP1; test: Antagonist activity at human cloned CLR/RAMP1 receptor expressed in E10 cells measured as inhibition of CGRP-mediated cAMP production at 17 uM; format: functional, cell-based
[5] = Cmax in rat; format: ADME, organism-based; conditions: in vivo
[6] = Clearance in iv dosed rat; format: ADME, organism-based; conditions: in vivo
Method in brief: (§1)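 Rats received compound intravenously; plasma half-life and clearance derived from the iv profile.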

[7] = Oral bioavailability in rat; format: ADME, organism-based; conditions: in vivo
[8] = Half life in iv dosed rat; format: ADME, organism-based; conditions: in vivo; method in brief: as §1
[9] = target: Calcitonin-gene-related peptide receptor; CALCRL/RAMP1 (Rattus norvegicus) (UniProt Q63118+Q9JJ74); test: Displacement of [125I]CGRP from rat CLR/RAMP1 receptor at 100 uM; format: protein-complex assay

T1 sequence (O60894 whole entry): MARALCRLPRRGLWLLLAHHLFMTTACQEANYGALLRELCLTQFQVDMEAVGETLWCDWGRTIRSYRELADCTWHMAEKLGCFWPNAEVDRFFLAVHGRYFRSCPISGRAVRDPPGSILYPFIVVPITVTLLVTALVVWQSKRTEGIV
T1 sequence (Q16602 whole entry): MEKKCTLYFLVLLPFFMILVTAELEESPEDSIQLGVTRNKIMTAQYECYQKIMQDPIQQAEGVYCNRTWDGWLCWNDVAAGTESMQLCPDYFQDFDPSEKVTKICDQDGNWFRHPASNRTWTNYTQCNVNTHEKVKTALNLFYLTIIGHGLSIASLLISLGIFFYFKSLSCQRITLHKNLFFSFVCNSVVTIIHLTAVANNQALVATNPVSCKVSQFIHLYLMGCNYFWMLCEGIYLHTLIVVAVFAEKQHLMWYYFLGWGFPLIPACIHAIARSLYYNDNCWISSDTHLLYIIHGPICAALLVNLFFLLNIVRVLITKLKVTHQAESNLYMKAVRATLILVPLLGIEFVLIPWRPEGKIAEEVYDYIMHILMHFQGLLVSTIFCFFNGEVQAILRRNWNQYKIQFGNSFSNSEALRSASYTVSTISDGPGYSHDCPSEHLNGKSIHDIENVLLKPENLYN

SMILES: O=C(N[C@@H]1N=C(c2ccccc2)c2ccccc2N(CC(F)(F)F)C1=O)N1CCC(N2CCc3ccccc3NC2=O)CC1
Ki [1]: 61 nM
IC50 [2]: 43 nM

SMILES: CC(C)N1C(=O)C(NC(=O)N2CCC(N3Cc4ccccc4N(C)C3=O)CC2)N=C(c2ccccc2)c2ccccc21 (racemic)
inhibition [3]: 33%

SMILES: CN1C(=O)[C@@H](NC(=O)N2CCC(N3Cc4ccccc4NC3=O)CC2)N=C(c2ccccc2)c2ccccc21
Ki [1]: 8400 nM
IC50 [2]: 4450 nM

Ki [1]: 83 nM
IC50 [2]: 75 nM
SMILES: O=C(N[C@H](Cc1cc(Br)c(O)c(Br)c1)C(=O)N1CCN(c2ccccc2)CC1)N1CCC(n2c(O)nc3ccccc32)CC1

SMILES: O=C(N[C@@H]1N=C(c2ccccc2)c2ccccc2N(CC(F)(F)F)C1=O)N1CCC(n2c(=O)[nH]c3ccccc32)CC1
Ki [1]: 2370 nM
IC50 [2]: 1580 nM

SMILES: CCN1C(=O)[C@H](NC(=O)N2CCC(N3Cc4ccccc4NC3=O)CC2)N=C(c2ccccc2)c2ccccc21
Ki [1]: 897 nM
IC50 [2]: 990 nM

SMILES: CN1C(=O)[C@H](NC(=O)Nc2ccc3c(c2)CCC2(C3)NC(=O)NC2=O)N=C(c2ccccc2)c2ccccc21 (some centres not stated)
inhibition [4]: 57%
Ki [1]: 4250 nM

SMILES: O=C(N[C@@H]1N=C(c2ccccc2)c2ccccc2N(CC(F)(F)F)C1=O)N1CCC(N2Cc3ccccc3NC2=O)CC1
Cmax [5]: 240 nM
Ki [1]: 44 nM
clearance [6]: 20 mL/min/kg
bioavailability [7]: 10%
IC50 [2]: 38 nM
Kb [2]: 77 nM
Kb ([2]; read-out: pA2 (converted)): 79.4 nM
half-life [8]: 1.7 h
inhibition [9]: 35%

SMILES: CC(C)N1C(=O)C(NC(=O)N2CCC(N3Cc4ccccc4NC3=O)CC2)N=C(c2ccccc2)c2ccccc21 (racemic)
Ki [1]: 1060 nM
IC50 [2]: 1810 nM

SMILES: CN1C(=O)[C@H](NC(=O)N2CCC(N3Cc4ccccc4NC3=O)CC2)N=C(c2ccccc2)c2ccccc21
Ki [1]: 2200 nM
IC50 [2]: 3640 nM

SMILES: CN1C(=O)C(NC(=O)N2CCC(n3c(=O)[nH]c4ccccc43)CC2)N=C(c2ccccc2)c2ccccc21 (racemic)
Ki [1]: > 13000 nM
